According to BindingDB's records for doi:10.1016/j.bmc.2019.02.023 (Wesleyan University, 2019):

Target: Beta-lactamase (Enterobacter cloacae, UniProt P05364)
Assay: Irreversible inhibition of Enterobacter cloacae P99 beta-lactamase using cephalothin as substrate by spectrophotometric analysis
Details: read-out: kon (M-1-s-1)
Summary of the method: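 P99 class C β-lactamase (stock concentration by A280, ε 7.1 x 10⁴ M⁻¹cm⁻¹) incubated with inhibitor in 20 mM MOPS pH 7.5, 0.1% BSA, 25 °C. Aliquots diluted 1:50 into 300 μM cephalothin; initial rates followed at 270 nm over time. Titration: 150 nM enzyme with 0–2.0 μM inhibitor to end-point. Time-course and titration data fitted jointly to Scheme 2, k2 fixed at 100 s⁻¹, giving k1, k2/k3 and k_i.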

Sequence of Beta-lactamase (P05364 whole entry): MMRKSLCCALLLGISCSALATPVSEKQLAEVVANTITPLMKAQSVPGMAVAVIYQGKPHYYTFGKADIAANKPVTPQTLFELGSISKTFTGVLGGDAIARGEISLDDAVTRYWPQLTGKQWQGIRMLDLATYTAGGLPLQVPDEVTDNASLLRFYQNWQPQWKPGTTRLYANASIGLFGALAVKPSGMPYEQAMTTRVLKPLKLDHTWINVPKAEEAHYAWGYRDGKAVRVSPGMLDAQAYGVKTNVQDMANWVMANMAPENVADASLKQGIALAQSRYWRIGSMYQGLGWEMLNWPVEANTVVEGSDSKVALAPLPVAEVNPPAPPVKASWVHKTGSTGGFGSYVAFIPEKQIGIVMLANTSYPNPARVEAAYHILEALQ

## O=C(NOC(=O)Oc1ccccc1)OCc1ccccc1
  kon: 2000 M⁻¹ s⁻¹

## O=C(NOC(=O)Oc1ccccc1)OCCc1ccccc1
  kon: 1400 M⁻¹ s⁻¹

## N[C@H](CCCOC(=O)NOC(=O)Oc1ccccc1)C(=O)O
  kon: 16000 M⁻¹ s⁻¹

## CCCCOC(=O)NOC(=O)Oc1ccccc1
  kon: 1100 M⁻¹ s⁻¹

## O=C(O)CCCCOC(=O)NOC(=O)Oc1ccccc1
  kon: 8500 M⁻¹ s⁻¹
